An excerpt weighted towards active compounds, which were near 2.4% of everything screened.
FID counter: fluorescent intercalator displacement, NS3 helicase counter-screen; 0.17% of 290,000 active; inhibition, % at 7.9 µM; DNA fluorescent intercalator displacement, fluorescence; in the data active = inhibition above about 37%;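 also: 0% = vehicle and 100% = reference compound; higher means more ethidium bromide displaced from hairpin DNA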
UBC13 inh: human UBC13 polyubiquitination inhibition | P61088 | UBC13 polyubiquitin chain formation, TR-FRET | inhibition, % at 20 µM | 0.47% of 330,000 active | AID 485273; in the data active = inhibition above about 45%, passing the limit was not always enough
ANO1 block: inhibitors of mouse TMEM16A calcium-activated chloride channel; HEK293 TMEM16A/YFP iodide influx fluorescence, ionomycin; AID 588511; 1.2% of 310,000 active; normalized B-score (activity score, 25-100; higher = stronger inhibition) at 10 µM; Q8BHY3;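 active = ratio plate-corrected score three or more library SD toward inhibition, starting fluorescence score within five deviations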;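 also: score derived from kinetic fluorescence span divided by baseline fluorescence per well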
Apaf1 inhib: human Apaf-1 inhibition; O14727; 0.71% of 330,000 active; reconstituted apoptosome caspase-3 activity, DEVD-Rh110 fluorescence; inhibition, % at 20 µM; active = inhibition of at least 40% at 20 µM;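 also: plate controls were DMSO wells for no effect and DEVD-CHO caspase inhibitor wells for full effect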
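Assay system – apoptosome proteins · Medium – Hepes buffer, pH 7.5 · Also added – cytochrome c with DEVD-Rh110 · Timing – 30 min compound preincubation, 50 min activation, room temperature · Detection – Rh110 fluorescence, excitation 480 nm, emission 540 nm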
TMEM16A act: activates or potentiates the mouse TMEM16A chloride channel; Q8BHY3; 0.3% of 340,000 active; B-score at 10 µM; HEK293 TMEM16A/YFP-H148Q/I152L, iodide quench fluorescence; active compounds read low;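 active = fluorescence-ratio B-score plate-corrected deviation score at least 3 library SD below zero, with starting fluorescence score within 5 deviations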;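 also: channel opened by trigger with iodide after compound preincubation; score built on the fluorescence ratio of max minus min over baseline; more negative score means more quench and so TMEM16A activation or potentiation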
TMEM16A reconf: reconfirmed blocker of mouse TMEM16A calcium-activated chloride channel; shares compounds with ANO1 block; HEK293 TMEM16A/YFP-H148Q, iodide quench fluorescence; ionomycin added to raise cell calcium; inhibition, % at 10 µM; 39% of 2,300 active;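 active = mean duplicate percent inhibition, scaled so buffer wells are 0 and the reference blocker 100, over three buffer SD above buffer mean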
HEK293 Ca mobil: alters calcium mobilization in TMEM16A HEK293 cells, counter-screen; shares compounds with ANO1 block; TMEM16A/YFP HEK293, Fluo4 calcium mobilization; calcium response (% of ionomycin), % at 10 µM; 2% of 2,300 active;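 active = duplicate-averaged calcium signal over 20% of the ionomycin maximum, relative to buffer baseline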;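 also: each well's signal is peak minus trough fluorescence divided by its pre-addition baseline; 0% = buffer wells and 100% = ionomycin wells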
YFP-HEK293 quench: counter-screen for TMEM16A inhibitors: effect in parental YFP-HEK293 cells | shares compounds with ANO1 block | iodide YFP quench, ionomycin | YFP ratio F(max-min)/F0 at 10 µM | 2,300 tested, under 10 active | AID 652233;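 active = yellow fluorescent protein signal ratio exceeding the buffer control mean by over 5 SD of those controls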;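 also: ratio is mean of duplicate wells from kinetic YFP trace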
ClC-1 rat inh: rat ClC-1 inhibition, TMEM16A specificity screen. CHO ClC-1-YFP, iodide influx fluorescence quench; iodide control reads 0, buffer control 100. shares compounds with ANO1 block. 2,300 tested, under 10 active. ratio percent, % at 10 µM. AID 652236;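 active = duplicate-mean ratio percent above the mean of iodide-only control wells, which defines zero, plus 5 of their SD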;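 also: higher percent means stronger block of ClC-1 iodide influx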
Target sequence (P35524 whole entry, looked up): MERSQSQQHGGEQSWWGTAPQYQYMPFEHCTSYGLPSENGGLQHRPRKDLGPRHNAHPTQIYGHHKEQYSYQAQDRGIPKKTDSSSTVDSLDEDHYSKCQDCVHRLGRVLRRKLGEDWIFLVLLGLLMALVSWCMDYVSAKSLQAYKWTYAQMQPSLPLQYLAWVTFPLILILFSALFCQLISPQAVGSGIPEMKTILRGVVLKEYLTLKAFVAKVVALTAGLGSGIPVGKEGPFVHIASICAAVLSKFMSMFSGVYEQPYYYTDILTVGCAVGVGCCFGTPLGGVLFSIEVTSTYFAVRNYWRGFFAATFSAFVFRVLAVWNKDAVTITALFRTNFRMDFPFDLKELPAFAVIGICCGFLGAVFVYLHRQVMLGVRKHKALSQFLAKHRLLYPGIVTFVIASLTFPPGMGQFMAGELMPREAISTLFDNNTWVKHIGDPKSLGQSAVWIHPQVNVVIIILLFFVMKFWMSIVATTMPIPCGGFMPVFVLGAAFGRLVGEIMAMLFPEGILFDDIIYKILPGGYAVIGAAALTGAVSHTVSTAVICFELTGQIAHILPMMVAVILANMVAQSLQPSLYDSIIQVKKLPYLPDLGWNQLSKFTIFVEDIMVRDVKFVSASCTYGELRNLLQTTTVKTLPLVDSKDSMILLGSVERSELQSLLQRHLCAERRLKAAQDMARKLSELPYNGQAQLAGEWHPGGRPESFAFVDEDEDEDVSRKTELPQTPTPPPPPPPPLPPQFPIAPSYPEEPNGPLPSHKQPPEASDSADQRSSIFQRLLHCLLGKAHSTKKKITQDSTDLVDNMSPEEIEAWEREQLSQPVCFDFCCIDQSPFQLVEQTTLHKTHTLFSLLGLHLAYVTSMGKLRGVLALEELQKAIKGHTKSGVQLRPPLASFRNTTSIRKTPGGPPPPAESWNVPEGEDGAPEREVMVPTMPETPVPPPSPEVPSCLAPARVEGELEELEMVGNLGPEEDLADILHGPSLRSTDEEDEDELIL
* hit, by the source's call; i = inactive; . = not tested or not shown.

SMILES	FID counter	UBC13 inh	ANO1 block	Apaf1 inhib	TMEM16A act	TMEM16A reconf	HEK293 Ca mobil	YFP-HEK293 quench	ClC-1 rat inh
COc1cc(O)cc2c1[C@@H]1Oc3c(ccc(O)c3CC=C(C)C)[C@@H]1CO2	.	19.9	25*	0.7	i	29.5%*	i	-0.96	-9.5
Cc1nc2c(cc(Oc3ccc(S(=O)(=O)N4CCOCC4)cn3)c3ccsc32)s1	-18.6	-8.4	25*	24.3	i	i	i	-1.01	-19.0
CC(C)CCNC(=O)CCc1nnc2ccc(N3CCC(C)CC3)nn12	-33.9	3.1	i	2.3	i	.	.	.	.
CCOc1ccc(C(=O)NCC(=O)NNC(=O)CN(C)S(=O)(=O)c2ccc(Cl)cc2)cc1OCC	.	.	.	.	i	.	.	.	.
Clc1ccc(CCNc2ncnc3nc[nH]c23)cc1	-3.1	3.3	100*	-1.7	i	36.0%*	i	-1.16	-12.0
O=C1NC(=S)NC(=O)C1Nc1ccc(Cl)cc1	.	.	.	.	i	.	.	.	.
O=C(c1cc([N+](=O)[O-])ccc1Cl)N1CCN(Cc2ccccc2)CC1	-6.8	-8.2	i	2.9	i	.	.	.	.
COc1ccc(OCCSc2nc(C)nc3ccccc23)cc1	-9.1	14.9	25*	16.4	i	58.5%*	i	-1.14	-13.0
Cc1nn(-c2ccccc2)c(Cl)c1C(=O)Nc1nnc(C2CCCC2)s1	-27.7	8.6	25*	27.4	i	i	i	-1.13	-16.5
O=C(Cn1[nH]c(=O)c2ccccc2c1=O)OCC(=O)N(Cc1ccccc1)Cc1ccccc1	-2.8	2.8	100*	16.9	i	i	24.0%*	-0.898	-13.5
S=C(Nc1cccc2ccccc12)Nc1cccc2ccccc12	.	.	.	.	i	.	.	.	.
CC(C)Oc1ncnc2c1[nH]c1ccccc12	-1.7	13.5	25*	-20.1	i	i	i	-0.987	-10.0
O=C(CSc1nnc(Nc2ccccc2)s1)Nc1ccc(S(=O)(=O)N2CCOCC2)cc1	-19.6	10.8	25*	16.2	i	i	i	-1.01	-9.0
O=C(c1cc(COc2c(F)cccc2F)on1)N1CCC(c2ccncc2)CC1	-20.7	-15.1	25*	2.6	i	i	i	-1.2	-22.5
O=C(c1ccco1)N1CCN(Cc2cc(=O)c(OCc3ccccc3F)co2)CC1	.	1.4	i	-3.3	i	.	.	.	.
CCn1c(SCC(=O)N2CCOCC2)nc2sc3c(c2c1=O)CCCC3	-17.0	-0.8	i	13.6	i	.	.	.	.
Cc1ccc(C)c(C(=O)COc2ncnc3ccccc23)c1	-3.6	-13.4	i	-10.6	i	.	.	.	.
CCOC(=O)c1ccc(NC(=S)N2CCN(C)CC2)cc1	-2.9	-1.7	25*	-5.1	i	i	i	-0.837	-0.5
CCOC(=O)c1c(NC(=O)COC)sc(C)c1C	-12.5	-3.5	i	5.7	i	.	.	.	.
Cc1c(N=Cc2cccnc2)c(=O)n(-c2ccccc2)n1C	-0.3	-0.8	i	2.9	i	.	.	.	.
CCOc1cc(CNc2ccc(O)cc2)cc(Br)c1OCc1ccccc1F	-4.2	-3.6	i	16.7	i	.	.	.	.
Cc1nn(C)c(C)c1NS(=O)(=O)c1ccc(Cl)cc1	.	-3.7	i	-4.4	i	.	.	.	.
CCn1c(SCC(=O)N2CCOCC2)nc2oc3c(Cl)cc(Cl)cc3c(=O)c2c1=O	-4.0	-7.5	i	3.6	.	31.5%*	i	-0.312	10.5
CCOC(=O)Cc1csc(NC(=O)c2cccc(OC)c2)n1	-1.8	-2.0	i	7.3	i	.	.	.	.
CCOC(=O)c1c(NC(=O)CSc2nc3ccccc3[nH]2)sc2c1CC(C)(C)NC2(C)C	.	15.4	i	17.5	i	.	.	.	.
SMILES	FID counter	UBC13 inh	ANO1 block	Apaf1 inhib	TMEM16A act	TMEM16A reconf	HEK293 Ca mobil	YFP-HEK293 quench	ClC-1 rat inh
Clc1ccc(OCc2nnc(SCc3nc4ccccc4[nH]3)n2Cc2ccco2)cc1	-25.7	-0.7	25*	30.1	i	i	i	-1.14	-18.0
CCN(CC(=O)Nc1ccc(OC)cc1)C(=O)Cc1ccsc1	.	-1.6	.	-5.9	i	.	.	.	.
COc1ccc(-n2c(C)cc(C(=O)COC(=O)Cn3cnc4ccccc43)c2C)cc1	-14.0	-1.7	100*	25.5	i	23.0%*	i	-1.16	-10.5
CCCCOc1nc2ccccc2nc1NS(=O)(=O)c1ccc(F)cc1	-38.8	2.0	25*	1.4	i	i	i	-0.987	-11.0
O=C(COC(=O)CN1C(=O)C2CCCCC2C1=O)Nc1cc(F)ccc1F (stereo not drawn)	.	-1.7	.	1.8	i	.	.	.	.
Nn1c(-c2cccs2)nc2sc3c(c2c1=O)CCCC3	-2.7	-3.3	25*	20.9	i	29.5%*	i	-0.993	-17.5
Cc1ccc(N(C(=O)c2snc(C(N)=O)c2N)C(C(=O)NC2CCCC2)c2ccncc2)cc1 (stereo not drawn)	-22.7	27.9	i	11.7	i	.	.	.	.
CC(=O)Nc1ccc(NC(=O)C(C)OC(=O)c2ccc3c(c2)OCCO3)cc1 (stereo not drawn)	-14.5	7.4	i	-15.9	i	.	.	.	.
COc1ccc(C2=NOC(C(=O)N(C)Cc3ccccc3)C2)cc1 (stereo not drawn)	-14.1	11.6	i	-10.5	i	.	.	.	.
CC/C(=N\OC(=O)c1ccc(OC(C)C)cc1)c1ccc(C)cc1	-16.1	-13.0	100*	32.9	i	i	i	-1.34	-23.0
Cc1ccc(SC[C@H](C)CN2CC[C@H](C(C)(C)C)CCC2=O)cc1	-33.1	11.7	100*	28.2	i	38.0%*	i	-0.894	-0.5
COC(=O)[C@H](CC(C)C)NC(=O)NC1CCCCC1C (stereo partly drawn)	-4.6	-13.4	25*	-2.7	i	i	i	-1.05	-10.0
Cc1noc(C)c1COC(=O)c1cccc(S(=O)(=O)N2CCCCCC2)c1	-7.8	6.0	25*	8.4	i	i	i	-0.815	-20.5
CC(C)(C)n1cnc2cc(NS(=O)(=O)c3ccc(Br)cc3)ccc21	-19.9	-0.9	25*	21.4	i	i	i	-0.91	-10.5
CCOc1ccc(OCC)c(NC(=O)CCn2c(=O)oc3ccccc32)c1	-16.9	-11.1	100*	11.1	i	i	i	-1.02	-6.5
CC(=O)c1ccc(NC(=O)CC23CC4CC(C2)CC(n2nnc(C)n2)(C4)C3)cc1	-24.4	-4.7	i	-2.6	i	.	.	.	.

Assay outcomes from PubChem BioAssay.
